{"source": "PubChem BioAssay", "note": "Calls of active or inactive are those of the source.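 Rule for the calls: active = duplicate-averaged activation above buffer control mean plus 5 SD of those controls; inactive = the rest.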"}
{"test": "thallium flux activation in parental CHO cells, counter-screen for KCNQ1 potentiator project (AID 493006)", "conditions": "parental CHO-K1 cells, FluxOR thallium flux, at 10 µM; hits give high values", "how_it_was_run": "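Assay system: Untransfected host CHO-K1 cells with FluxOR thallium dye | Probe or stimulus: Potassium/thallium depolarization pulse | Schedule: Overnight 37 °C plating, 90 min RT dye, 20 min compound | Detection: Kinetic thallium-flux fluorescence | Read-out: Max-minus-min fluorescence over baseline, percent of buffer-to-R-L3 span | Benchmarks: Low control buffer, high control R-L3 activator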"}
{"smiles": "Cc1cc(SCNC(=O)c2ccccc2)ncn1", "outcome": "inactive"}
{"smiles": "c1ccc2c(c1)OCC(CNc1ncnc3nc[nH]c13)O2", "note": "(stereo not given)", "activation": "227% (active)"}
{"smiles": "CCN(C(=O)COC(=O)c1ccccc1Nc1cccc(C)c1C)C1CCS(=O)(=O)C1", "note": "(stereo not given)", "outcome": "inactive"}
{"smiles": "CCOC(=O)Cc1csc(NC(=S)NC(=O)C(C)(C)C)n1", "activation": "136% (active)"}
{"smiles": "C/C(=N\\NC(=S)Nc1cccc(C)c1)c1cc2ccccc2o1", "activation": "159% (active)"}
{"smiles": "CC(=O)/C=C1/C(=O)Nc2ccccc21", "activation": "167% (active)"}
{"smiles": "CC(=O)N1CCN=C1SCc1ccc(F)cc1", "activation": "355% (active)"}
{"smiles": "CNC(C)C#Cc1ccc2sc3cccc(OC)c3c(=O)c2c1", "note": "(stereo not given)", "outcome": "inactive"}
{"smiles": "CCOC(=O)c1c(C)[nH]c(=S)c(C#N)c1-c1ccc(Cl)cc1", "activation": "150% (active)"}
{"smiles": "COc1cc(S(=O)(=O)Nc2cccnc2)ccc1Cl", "activation": "200% (active)"}
{"smiles": "CCN(CC)S(=O)(=O)c1cccc(C(=O)N[C@H](C(=O)NNC(=O)c2ccccc2)C(C)C)c1", "outcome": "inactive"}
{"smiles": "S=c1[nH]nc(CSc2nc3ccccc3s2)n1C1CCCCC1", "activation": "142% (active)"}
{"smiles": "Cc1ccc(CN2C(=O)CC(Nc3ccc(N4CCOCC4)cc3)C2=O)cc1", "note": "(stereo not given)", "outcome": "inactive"}
{"smiles": "COc1ccc2nc(N=Nc3ccc(O)c4ccccc34)sc2c1", "activation": "210% (active)"}
{"smiles": "CCOC(=O)NC(=S)Nc1ccc(C(C)(C)C)cc1", "outcome": "inactive"}
{"smiles": "S=c1nc(C2CC2)[nH]c2ccccc12", "activation": "414% (active)"}
{"smiles": "Cc1nc2ccccn2c1C(=O)N/N=C/c1ccccc1", "outcome": "inactive"}
{"smiles": "Nc1ccccc1OCCOCCOc1ccccc1N", "outcome": "inactive"}
{"smiles": "CCN(CC)CCn1c(OC)cc(=O)[nH]c1=O", "outcome": "inactive"}
{"smiles": "CC(C)(C)c1ccc2c(c1)OC(C(=O)N/N=C\\c1ccccn1)CO2", "note": "(stereo not given)", "outcome": "inactive"}
